Assay [1] concerns the target T1, Gonadotropin-releasing hormone receptor (Homo sapiens, UniProt P30968).
T1 sequence (P30968 whole entry): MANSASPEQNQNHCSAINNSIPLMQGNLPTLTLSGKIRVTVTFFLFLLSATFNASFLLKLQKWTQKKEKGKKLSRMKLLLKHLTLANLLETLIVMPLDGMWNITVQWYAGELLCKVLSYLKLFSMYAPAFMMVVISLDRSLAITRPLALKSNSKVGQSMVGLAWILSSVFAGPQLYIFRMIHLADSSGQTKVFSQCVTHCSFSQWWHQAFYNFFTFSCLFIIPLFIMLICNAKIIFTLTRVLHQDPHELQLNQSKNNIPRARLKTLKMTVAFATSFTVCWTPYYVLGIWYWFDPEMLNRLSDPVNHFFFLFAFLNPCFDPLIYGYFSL
As to the kind of experiment: Inhibitory concentration towards human leutinizing releasing hormone receptor. The method in brief:
(§1)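 CHO cells transfected with human or rat LHRH receptor cDNA, loaded with Fluo-3 AM and preincubated 20 min at 25 °C with varying compound concentrations. Stimulated with LHRH (10 nM for human-receptor cells, 1 nM for rat-receptor cells). Intracellular calcium fluorescence read; inhibition from integral ratio (actual/initial fluorescence). IC50 is the mean of at least two experiments, each in triplicate.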

Assay [2] deals with T2, Gonadotropin-releasing hormone receptor (Rattus norvegicus, UniProt P30969).
T2 sequence (P30969 whole entry): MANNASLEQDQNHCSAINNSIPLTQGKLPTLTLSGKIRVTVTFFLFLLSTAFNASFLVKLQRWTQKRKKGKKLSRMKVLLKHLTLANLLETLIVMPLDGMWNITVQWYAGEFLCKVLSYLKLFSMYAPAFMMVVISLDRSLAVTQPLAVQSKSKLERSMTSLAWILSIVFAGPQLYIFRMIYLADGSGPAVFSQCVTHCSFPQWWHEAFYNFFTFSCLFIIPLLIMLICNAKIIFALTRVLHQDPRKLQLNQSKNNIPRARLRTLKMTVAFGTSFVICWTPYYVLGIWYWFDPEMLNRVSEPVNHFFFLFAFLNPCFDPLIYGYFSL
Briefly: Inhibitory concentration towards rat leutinizing releasing hormone receptor. The gist of the method:
as §1

Molecules are shown by their SMILES.

Turning to `O=S(=O)(NCc1ccc(F)cc1)c1ccc2c(c1)nc(SCCO)n2Cc1ccccc1`, the results for the IC50 in assay [1] and in assay [2] were 0.27 µM and 0.6 µM, respectively.
Consider `CSc1nc2cc(S(=O)(=O)NCc3ccc(F)cc3)ccc2n1Cc1ccccc1`, for which the IC50 in assay [1] is 0.22 µM; in assay [2] it was 0.21 µM.
With `CCOc1nc2cc(S(=O)(=O)NCc3ccc(F)cc3)ccc2n1Cc1cccc(Cl)c1`, the results for the 50% inhibitory concentration (IC50) in assay [1] and in assay [2] were 0.88 µM and 1.9 µM, respectively.
For `O=S(=O)(NCc1ccc(F)cc1)c1ccc2c(c1)nc(SCCN1CCOCC1)n2Cc1ccccc1`, in that order: 0.16 µM and 0.17 µM.
As for `O=S(=O)(NCc1ccc(F)cc1)c1ccc2c(c1)nc(SCc1ccccn1)n2Cc1ccccc1`, the IC50 in assay [1] came to 0.82 µM; in assay [2], 0.96 µM.
`O=S(=O)(NCc1ccc(F)cc1)c1ccc2c(c1)nc(NCCN1CCOCC1)n2Cc1ccccc1`: the half-maximal inhibitory concentration (IC50) in assay [1] and in assay [2] was more than 10 µM each time.
On to `O=S(=O)(NCc1ccc(F)cc1)c1ccc2c(c1)nc(SCCc1cccnc1)n2Cc1ccccc1`, for which the IC50 in assay [1] worked out at 0.12 µM; in assay [2], 0.14 µM.
As to `CCSc1nc2cc(S(=O)(=O)NCc3ccc([N+](=O)[O-])cc3)ccc2n1Cc1ccccc1`, the IC50 worked out at 1.1 µM in assay [1] and 1.2 µM in assay [2].
Regarding `CCSc1nc2cc(S(=O)(=O)NCCN3CCOCC3)ccc2n1Cc1ccccc1`, the IC50 in assay [1] and in assay [2] was more than 10 µM throughout.
Take `CCSc1nc2cc(S(=O)(=O)NCc3ccc(F)cc3)ccc2n1Cc1ccccc1`: the half-maximal inhibitory concentration (IC50) stood at 0.25 µM in assay [1] and 0.2 µM in assay [2].
Consider `O=S(=O)(NCc1ccc(F)cc1)c1ccc2c(c1)nc(SCCc1ccccn1)n2Cc1ccccc1`, for which the IC50 in assay [1] came out at 0.23 µM; in assay [2], 0.28 µM.
For `CCOC(=O)CSc1nc2cc(S(=O)(=O)NCc3ccc(F)cc3)ccc2n1Cc1ccccc1` the same measures were 0.49 µM and 0.81 µM.
Take `CCOc1nc2cc(S(=O)(=O)NCc3ccc(F)cc3)ccc2n1Cc1ccccc1`: the results for the IC50 in assay [1] and in assay [2] were 0.3 µM and 0.47 µM, respectively.
With `CCSc1nc2cc(S(=O)(=O)NCc3ccc(Cl)cc3)ccc2n1Cc1ccccc1`, the IC50 in assay [1] was found to be 0.28 µM; in assay [2], 0.33 µM.
`CCOc1nc2cc(S(=O)(=O)NCc3ccc(F)cc3)ccc2n1Cc1ccsc1`: the IC50 in assay [1] amounted to 1.4 µM; in assay [2], 2 µM.
For `O=S(=O)(NCc1ccc(F)cc1)c1ccc2c(c1)nc(SCc1ccncc1)n2Cc1ccccc1`, the IC50 in assay [1] was 0.32 µM; in assay [2], 0.24 µM.
For the molecule `O=S(=O)(NCc1ccc(F)cc1)c1ccc2c(c1)nc(SCCNCc1ccccc1)n2Cc1ccccc1`, the 50% inhibitory concentration (IC50) in assay [1] worked out at 0.67 µM; in assay [2], 0.53 µM.
Turning to `CCSc1nc2cc(S(=O)(=O)NCc3cccc(OC)c3)ccc2n1Cc1ccccc1`, the IC50 in assay [1] was found to be 4.8 µM; in assay [2], 4 µM.
For `CCSc1nc2cc(S(=O)(=O)NCc3ccc(F)cc3)ccc2n1CCc1ccccc1`, the IC50 in assay [1] and in assay [2] was more than 10 µM each time.
Consider `O=S(=O)(NCc1ccc(F)cc1)c1ccc2c(c1)nc(OCCN1CCOCC1)n2Cc1ccccc1`, for which the half-maximal inhibitory concentration (IC50) in assay [1] came out at 5.8 µM; in assay [2] it was 3.2 µM.
As for `CCSc1nc2cc(S(=O)(=O)NCc3ccc(OC)cc3)ccc2n1Cc1ccccc1`, the concentration for half-maximal inhibition (IC50) in assay [1] was determined as 1.1 µM; in assay [2], 0.94 µM.
As for `CCOc1nc2cc(S(=O)(=O)NCc3ccc(F)cc3)ccc2n1CCN1CCOCC1`, the values for the IC50 in assay [1] and in assay [2] were 2.1 µM and 7.2 µM, respectively.

As a reminder, the IC50 is the midpoint of a concentration-inhibition curve. A lower IC50 goes with greater potency in that assay.
